Assay [1] relates to L1210, FM3A, CEM and HeLa cell lines. Kind of assay: Antiproliferative activity over the panel of four cancer cell lines. Type of assay: cell-based. Summed up: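 Cells were seeded at 300,000–500,000 cells/mL with serial dilutions of test compound and incubated at 37 °C: 2 days for L1210 and FM3A, 3 days for CEM, and 4 days for HeLa. Cell number was counted with a Coulter counter. For each line, IC50 was the concentration that inhibited proliferation by 50%.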

Assay [2] has as its system HeLa cells. The assay can be described thus: Flow cytometric analysis of cell cycle distribution. Type of assay: cell-based, human. The note with it: 24 h treatment, evident at 500 nM. Put shortly: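 HeLa cells (5 × 10^5) exposed to a range of test compound concentrations for 24 h, collected, and fixed in ice-cold 70% ethanol. Treated with lysis buffer containing RNase A and 0.1% Triton X-100, stained with PI, then analysed by flow cytometry. Phase distribution taken from DNA histograms. Mean ± SEM of two independent experiments.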

The subject of assay [3] is HeLa cells. Kind of assay: Apoptosis assay. The format is cell-based, human. The note with it: 24 h incubation, further increased at 48 h.
The subject of assay [4] is HeLa cells. Kind of assay: Mitochondrial membrane potential. Type of assay: cell-based, human. The note with it: 100–250 nM, 6-48 h. Summed up:
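HeLa cells treated with test compound for 6, 12, 24 or 48 h, then stained with the lipophilic cationic probe JC-1. Mitochondrial potential read by flow cytometry. Data are mean ± SEM of three independent experiments.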

The test system of assay [5] is HeLa cells. Kind of assay: ROS production. The note with it: 250 nM, starting after 12–24 h. Type of assay: cell-based, human.
The subject of assay [6] is HeLa cells. Kind of assay: Western blot analysis of cell cycle checkpoint and apoptosis proteins. Type of assay: cell-based, human.

Turning to `COC(=O)c1sc(-c2cc(OC)c(OC)c(OC)c2)cc1Nc1cc(OC)c(OC)c(OC)c1` [Compound 4p, Methyl 5-(3,4,5-trimethoxyphenyl)-3-[(3,4,5-trimethoxyphenyl)amino]thiophene-2-carboxylate], the “antiproliferative activity (in words)” value in assay [1] (four cancer cell lines) is “not active”.

For orientation: IC50 means the point on the concentration scale where inhibition reaches its midpoint. As to `COC(=O)c1sc(-c2cccs2)cc1Nc1cc(OC)c(OC)c(OC)c1` [Compound 4c, Methyl 4-[(3,4,5-trimethoxyphenyl)amino]-[2,2′-bithiophene]-5-carboxylate], the IC50 in assay [1] (read-out: mean IC50 value (antiproliferative activity), mean over cell lines) was determined as 140 nM. The “Effect on cell cycle progression” value in the assay with HeLa cells [2] is on record as “induced a G2/M arrest”. Further, in the assay with HeLa cells [3], the “Induction of apoptosis (annexin-V/PI)” value is reported as “induced a significant proportion of apoptotic cells”. For the same molecule, the “Mitochondrial depolarization (cells with low Δψmt)” value with HeLa cells [4] was “time-dependent increase in the percentage of cells with low Δψmt”. Also, in the assay on HeLa cells [5], the ROS production entry is on record as “induced significant production of ROS”. For the same molecule, the PARP cleavage entry in the assay with HeLa cells [6] is listed as “concentration-and time-dependent cleavage of PARP”. Also, the “cyclin B1 expression” value in the assay on HeLa cells [6] (24 h, concentration-dependent, marked reduction at 48 h) was “increase in cyclin B1 expression”. Further, the cdc25c expression entry in the assay with HeLa cells [6] (24 h, even at 100 nM) is on record as “marked reduction in the expression of phosphatase cdc25c”. Moreover, in the assay with HeLa cells [6] (24 h and 48 h, 250 nM), the “phosphorylated Cdk1” value was “decrease in the phosphorylated form of cyclin dependent kinase-1”. The “expression of anti-apoptotic proteins Bcl-2 and Mcl-1” value in the assay on HeLa cells [6] (starting after 24 h, even at 0.1 μM) is given as “decreased”.

`COC(=O)c1sc(-c2ccccc2)cc1Nc1cc(OC)c(OC)c(OC)c1` [Compound 4a, Methyl 5-phenyl-3-[(3,4,5-trimethoxyphenyl)amino]thiophene-2-carboxylate]: in the assay on HeLa cells [2], the “Effect on cell cycle progression” value was “induced a G2/M arrest”. The “Induction of apoptosis (annexin-V/PI)” value in the assay with HeLa cells [3] was “induced a significant proportion of apoptotic cells”.

For the molecule `COC(=O)c1sc(-c2ccc(C)cc2)cc1Nc1cc(OC)c(OC)c(OC)c1` [Compound 4i, Methyl 5-(p-tolyl)-3-[(3,4,5-trimethoxyphenyl)amino]thiophene-2-carboxylate], the “Effect on cell cycle progression” value with HeLa cells [2] is listed as “induced a G2/M arrest”. The “Induction of apoptosis (annexin-V/PI)” value in the assay on HeLa cells [3] is on record as “induced a significant proportion of apoptotic cells”.

(Values after paper PMC5791907 (European journal of medicinal chemistry, 2018).)
